Activity calls are given as the source filed them. No cut-off for these calls is given here.
Assays:
Fibroblast = assay: Cytotoxicity against 7 mW/cm'2 irradiated human fibroblasts at 5 uM measured after 20 mins by spectrophotometric method; type: cell-based
Method in brief: (§1)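 Human fibroblasts or rat H9c2 cardiomyocytes kept 20 min at room temperature in PBS, either in the dark or irradiated at λexc 400 nm, 7 mW/cm2, with or without 5 μM test agent. Cytotoxicity measured in triplicate; means ± SD, n = 3.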

[1] = target: T1, ATP-binding cassette sub-family C member 4 (Homo sapiens, UniProt O15439); assay: Inhibition of MRP4 in 7 mW/cm'2 irradiated human M14 cells assessed as reduction in MRP4 ATPase activity at 5 uM measured after 20 mins by spectrophotometric method
T1 sequence (O15439 whole entry): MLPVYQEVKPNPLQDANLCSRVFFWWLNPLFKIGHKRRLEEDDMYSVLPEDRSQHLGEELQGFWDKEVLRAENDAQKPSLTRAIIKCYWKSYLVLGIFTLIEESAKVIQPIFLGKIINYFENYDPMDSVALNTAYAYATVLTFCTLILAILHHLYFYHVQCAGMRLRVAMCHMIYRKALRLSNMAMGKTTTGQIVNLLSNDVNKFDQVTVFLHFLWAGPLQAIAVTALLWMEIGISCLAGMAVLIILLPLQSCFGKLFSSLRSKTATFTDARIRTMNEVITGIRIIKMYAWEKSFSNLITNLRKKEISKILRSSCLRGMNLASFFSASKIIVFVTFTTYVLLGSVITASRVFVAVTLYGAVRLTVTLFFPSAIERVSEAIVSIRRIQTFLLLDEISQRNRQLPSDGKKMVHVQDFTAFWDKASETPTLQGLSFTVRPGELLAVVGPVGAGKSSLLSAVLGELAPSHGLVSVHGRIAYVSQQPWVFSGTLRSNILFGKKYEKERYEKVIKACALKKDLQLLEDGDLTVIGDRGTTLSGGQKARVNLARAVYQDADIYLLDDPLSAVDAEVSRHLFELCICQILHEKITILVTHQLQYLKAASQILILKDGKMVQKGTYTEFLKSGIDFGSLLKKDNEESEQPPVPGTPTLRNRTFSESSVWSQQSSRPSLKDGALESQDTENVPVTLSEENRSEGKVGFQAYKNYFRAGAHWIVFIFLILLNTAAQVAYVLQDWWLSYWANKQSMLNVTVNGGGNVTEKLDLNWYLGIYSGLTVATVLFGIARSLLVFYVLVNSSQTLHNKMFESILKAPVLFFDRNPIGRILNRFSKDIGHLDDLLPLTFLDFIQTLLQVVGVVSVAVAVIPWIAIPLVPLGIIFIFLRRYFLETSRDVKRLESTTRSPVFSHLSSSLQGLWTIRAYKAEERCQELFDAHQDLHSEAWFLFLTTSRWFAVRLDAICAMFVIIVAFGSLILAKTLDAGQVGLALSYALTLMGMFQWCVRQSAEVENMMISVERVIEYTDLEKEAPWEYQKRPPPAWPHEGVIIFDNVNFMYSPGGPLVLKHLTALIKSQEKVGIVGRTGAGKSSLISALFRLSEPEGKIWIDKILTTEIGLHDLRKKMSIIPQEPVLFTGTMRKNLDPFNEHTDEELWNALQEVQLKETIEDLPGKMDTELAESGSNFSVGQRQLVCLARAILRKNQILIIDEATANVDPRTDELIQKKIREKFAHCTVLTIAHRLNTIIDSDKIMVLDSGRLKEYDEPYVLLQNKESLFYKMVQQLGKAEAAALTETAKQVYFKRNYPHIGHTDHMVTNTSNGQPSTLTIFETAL
Method in brief: (§2)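 M14 melanoma cells held 20 min at room temperature in PBS under 400 nm light (7 mW/cm2) with 5 μM compound, alone or with equimolar doxorubicin. Transporter ATPase activity then measured; n = 3.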

[2] = target: T2, Broad substrate specificity ATP-binding cassette transporter ABCG2 (Homo sapiens, UniProt Q9UNQ0); assay: Inhibition of BCRP in 7 mW/cm'2 irradiated human M14 cells assessed as nitration of tyrosine in BCRP at 5 uM measured after 20 mins by immunoblotting
T2 sequence (Q9UNQ0 whole entry): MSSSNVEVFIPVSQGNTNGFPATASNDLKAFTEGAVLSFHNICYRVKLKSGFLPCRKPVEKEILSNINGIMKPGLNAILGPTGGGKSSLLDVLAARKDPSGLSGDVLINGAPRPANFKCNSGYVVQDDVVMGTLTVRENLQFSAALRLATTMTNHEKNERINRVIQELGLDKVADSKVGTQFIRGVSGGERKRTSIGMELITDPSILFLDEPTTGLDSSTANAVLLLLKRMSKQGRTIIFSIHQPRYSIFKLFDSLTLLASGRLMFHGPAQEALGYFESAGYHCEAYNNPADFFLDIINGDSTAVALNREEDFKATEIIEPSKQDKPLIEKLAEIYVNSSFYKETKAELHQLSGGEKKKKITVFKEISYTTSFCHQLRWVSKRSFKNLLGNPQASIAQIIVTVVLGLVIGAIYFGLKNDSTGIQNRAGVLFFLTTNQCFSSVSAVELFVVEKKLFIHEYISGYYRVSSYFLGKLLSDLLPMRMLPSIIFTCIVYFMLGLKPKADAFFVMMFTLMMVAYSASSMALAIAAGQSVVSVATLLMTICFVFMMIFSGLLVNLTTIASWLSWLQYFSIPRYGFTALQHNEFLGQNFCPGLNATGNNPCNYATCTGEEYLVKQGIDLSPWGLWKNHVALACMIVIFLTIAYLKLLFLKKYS
Method in brief: (§3)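 M14 melanoma cells held 20 min at room temperature in PBS under 400 nm light (7 mW/cm2) with 5 μM compound, alone or with equimolar doxorubicin. Nitrated ABC transporters (Pgp, MRP1, MRP4, BCRP) detected by immunoblot.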

Homo sapiens = species on record: Homo sapiens; assay: Inhibition of Pgp in 7 mW/cm'2 irradiated human M14 cells assessed as nitration of tyrosine in pgp at 5 uM measured after 20 mins by immunoblotting; method in brief: as §3
[3] = Solubility of the compound in PBS with 3% DMSO; type: physicochemical; conditions: buffer
[4] = target: T2, Broad substrate specificity ATP-binding cassette transporter ABCG2; assay: Inhibition of BCRP in 7 mW/cm'2 irradiated human M14 cells assessed as reduction in BCRP ATPase activity at 5 uM measured after 20 mins by spectrophotometric method; method in brief: as §2
[5] = Induction of NO release in pH 7.4 PBS irradiated with 7 mW/cm2 light at 10 uM after 0.5 hrs in presence of calf thymus DNA by amperometric detection assay
Method in brief: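 NO release recorded during alternating light (λexc 405 nm) and dark cycles. Solution at 10 μM in PBS (pH 7.4, 10 mM, 3% DMSO), with or without 18 μM ct-DNA.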

H9c2 = assay: Cytotoxicity against 7 mW/cm'2 irradiated rat H9c2 cells at 5 uM measured after 20 mins by spectrophotometric method; type: cell-based; conditions: h9c2, 20 min; method in brief: as §1
M14 = assay: Cytotoxicity against 7 mW/cm'2 irradiated human M14 cells assessed as increase in LDH release at 5 uM coadministered with DOX measured after 20 mins by spectrophotometric method; type: functional, cell-based
Method in brief: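 Cells (M14 melanoma, human fibroblasts or rat H9c2 cardiomyocytes) kept 20 min at room temperature in PBS under 400 nm light (7 mW/cm2), alone or with 5 μM compound, given alone or with equimolar 5 μM doxorubicin. Damage read as extracellular LDH release. Triplicate measurements, n = 3.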

| solubility [3] | Compound | Activity (Fibroblast) | inhibition (INH) [1] | inhibition (INH) [2] | inhibition (Homo sapiens) | inhibition (INH) [4] | Activity [5] | Activity (H9c2) | Activity (M14) |
| --- | --- | --- | --- | --- | --- | --- | --- | --- | --- |
| Soluble | COc1cccc2c1C(=O)c1c(O)c3c(c(O)c1C2=O)C[C@@](O)(C(=O)COC(=O)c1ccc(C(=O)NCCCNc2ccc([N+](=O)[O-])c(C(F)(F)F)c2)cc1)C[C@@H]3O[C@H]1C[C@H](N)[C@H](O)[C@H](C)O1.Cl | Non-Toxic | Active | Active | Active | Active | Active | Non-Toxic |  |
|  | NCCCNc1ccc([N+](=O)[O-])c(C(F)(F)F)c1 | Non-Toxic | Active | Active | Active | Active |  | Non-Toxic | Active |

— ChEMBL document CHEMBL4000256, “Light-Regulated NO Release as a Novel Strategy To Overcome Doxorubicin Multidrug Resistance” (ACS Med Chem Lett, 2017)
